# Experimental data reported in ChEMBL document CHEMBL1649560, “Beta-lactamase-mediated beta-lactam resistance in Campylobacter species: prevalence of Cj0299 (bla OXA-61) and evidence for a novel beta-Lactamase in C. jejuni” (2009).
# Legend:
# Type in all cases: functional
# Campylobacter jejuni [1] = assay: Antibacterial activity against bla gene-negative and nitrocefin reaction-positive beta-lactamase harboring Campylobacter jejuni isolate P843 by NCCLS agar doubling dilution method
# Procedure, shortened: (§1)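 MICs of β-lactams by agar doubling dilution following the NCCLS (CLSI) Campylobacter Working Group procedure, with C. jejuni NCTC 11168 and C. coli NCTC 11366 as controls. Isolates were from UK poultry flocks. β-Lactamase status was set by Cj0299 PCR (281-bp amplimer) and by a nitrocefin colour change of sonicated lysate within 5 min, or within 30 min on repeat.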
# Campylobacter jejuni [2] = assay: Antibacterial activity against bla gene-positive and nitrocefin reaction-positive beta-lactamase harboring Campylobacter jejuni isolate P790 by NCCLS agar doubling dilution method
# Procedure, shortened: (§2)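 MICs by agar doubling dilution per the NCCLS (now CLSI) Campylobacter Working Group method. Isolates came from UK chicken flocks (feces, ceca or farm environment), 2000–2006. C. jejuni NCTC 11168 and C. coli NCTC 11366 served as control strains. The ampicillin resistance cutoff was 8 μg/ml; BSAC/CLSI Enterobacteriaceae guidelines were used for other agents.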
# Campylobacter jejuni [3] = assay: Antibacterial activity against Campylobacter jejuni isolate P270 harboring blaOXA-61::cat gene by NCCLS agar doubling dilution method
# Campylobacter jejuni [4] = assay: Antibacterial activity against bla gene-negative and nitrocefin reaction-negative beta-lactamase harboring Campylobacter jejuni isolate P835 by NCCLS agar doubling dilution method; procedure, shortened: as §1
# Campylobacter jejuni [5] = assay: Antibacterial activity against bla gene-positive and nitrocefin reaction-positive beta-lactamase harboring Campylobacter jejuni isolate P1618 by NCCLS agar doubling dilution method; procedure, shortened: as §1
# Campylobacter jejuni [6] = assay: Antibacterial activity against Campylobacter jejuni by NCCLS agar doubling dilution method
# Procedure, shortened: (§3)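 MICs by agar doubling dilution following the NCCLS (CLSI) Campylobacter Working Group procedure, applied to ampicillin- and amoxicillin-resistant isolates from UK chicken flocks (2000–2006). C. jejuni NCTC 11168 and C. coli NCTC 11366 served as control strains. Resistance was called at an ampicillin cutoff of 8 μg/ml. Other agents were judged against Enterobacteriaceae guidelines (BSAC, CLSI).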
# Campylobacter jejuni [7] = assay: Antibacterial activity against bla gene-positive and nitrocefin reaction-positive beta-lactamase harboring Campylobacter jejuni isolate P286 by NCCLS agar doubling dilution method; procedure, shortened: as §2
# Campylobacter jejuni [8] = assay: Antibacterial activity against bla gene-positive and nitrocefin reaction-positive beta-lactamase harboring Campylobacter jejuni isolate P305 by NCCLS agar doubling dilution method; procedure, shortened: as §2
# Campylobacter jejuni [9] = assay: Antibacterial activity against bla gene-positive and nitrocefin reaction-negative beta-lactamase harboring Campylobacter jejuni isolate P1698 by NCCLS agar doubling dilution method; procedure, shortened: as §1
# Campylobacter jejuni [10] = assay: Antibacterial activity against bla gene-negative and nitrocefin reaction-negative beta-lactamase harboring Campylobacter jejuni isolate P850 by NCCLS agar doubling dilution method; procedure, shortened: as §1
# Campylobacter jejuni [11] = assay: Antibacterial activity against bla gene-positive and nitrocefin reaction-positive beta-lactamase harboring Campylobacter jejuni isolate P285 by NCCLS agar doubling dilution method; procedure, shortened: as §2
# Campylobacter coli [12] = assay: Antibacterial activity against Campylobacter coli by NCCLS agar doubling dilution method; procedure, shortened: as §3
# Campylobacter jejuni [13] = assay: Antibacterial activity against bla gene-negative and nitrocefin reaction-positive beta-lactamase harboring Campylobacter jejuni isolate P854 by NCCLS agar doubling dilution method; procedure, shortened: as §1
# Campylobacter jejuni [14] = assay: Antibacterial activity against bla gene-positive and nitrocefin reaction-negative beta-lactamase harboring Campylobacter jejuni isolate P1699 by NCCLS agar doubling dilution method; procedure, shortened: as §1
# Campylobacter coli [15] = assay: Antibacterial activity against bla gene-positive and nitrocefin reaction-positive beta-lactamase harboring Campylobacter coli isolate P1826 by NCCLS agar doubling dilution method; procedure, shortened: as §1
# Campylobacter jejuni [16] = assay: Antibacterial activity against bla gene-positive and nitrocefin reaction-positive beta-lactamase harboring Campylobacter jejuni isolate P316 by NCCLS agar doubling dilution method; procedure, shortened: as §2
# Campylobacter jejuni [17] = assay: Antibacterial activity against bla gene-positive and nitrocefin reaction-positive beta-lactamase harboring Campylobacter jejuni isolate P1650 by NCCLS agar doubling dilution method; procedure, shortened: as §1
# Campylobacter jejuni [18] = assay: Antibacterial activity against bla gene-positive and nitrocefin reaction-negative beta-lactamase harboring Campylobacter jejuni NCTC 11168 by NCCLS agar doubling dilution method; procedure, shortened: as §1
# Campylobacter jejuni [19] = assay: Antibacterial activity against bla gene-positive and nitrocefin reaction-positive beta-lactamase harboring Campylobacter jejuni isolate P1730 by NCCLS agar doubling dilution method; procedure, shortened: as §2
# Campylobacter jejuni [20] = assay: Antibacterial activity against bla gene-negative and nitrocefin reaction-negative beta-lactamase harboring Campylobacter jejuni isolate P1962 by NCCLS agar doubling dilution method; procedure, shortened: as §1
# Campylobacter jejuni [21] = assay: Antibacterial activity against Campylobacter jejuni isolate P338 harboring blaOXA-61::cat gene by NCCLS agar doubling dilution method
# Procedure, shortened: (§4)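 Agar doubling dilution MICs (NCCLS/CLSI Campylobacter Working Group method) against Cj0299-inactivated mutants. Mutants were made by transforming the C. jejuni isolate with pCI and selecting on Mueller-Hinton agar with 10 μg/ml chloramphenicol for 3–5 days. Chromosomal insertion was confirmed by PCR with Cj0299 and cat primers.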
# Campylobacter coli [22] = assay: Antibacterial activity against bla-positive and beta-lactamase-weakly positive Campylobacter coli isolate P1627 by NCCLS agar doubling dilution method; procedure, shortened: as §2
# Campylobacter jejuni [23] = assay: Antibacterial activity against bla gene-positive and nitrocefin reaction-positive beta-lactamase harboring Campylobacter jejuni isolate P338 by NCCLS agar doubling dilution method; procedure, shortened: as §2
# Campylobacter jejuni [24] = assay: Antibacterial activity against Campylobacter jejuni isolate P1093 harboring blaOXA-61::cat gene by NCCLS agar doubling dilution method; procedure, shortened: as §4
# Campylobacter coli [25] = assay: Antibacterial activity against bla gene-positive and nitrocefin reaction-positive beta-lactamase harboring Campylobacter coli isolate P321 by NCCLS agar doubling dilution method; procedure, shortened: as §1
# Campylobacter jejuni [26] = assay: Antibacterial activity against bla gene-positive and nitrocefin reaction-positive beta-lactamase harboring Campylobacter jejuni isolate P1093 by NCCLS agar doubling dilution method; procedure, shortened: as §1
structure (smiles),measurement,setting,value
C[C@@H](O)[C@H]1C(=O)N2C(C(=O)O)=C(SCCNC=N)C[C@H]12 [IMIPENEM ANHYDROUS],MIC,Campylobacter jejuni [1],0.06 µg/mL
same,MIC,Campylobacter jejuni [2],0.12 µg/mL
same,MIC,Campylobacter jejuni [3],0.03 µg/mL
same,MIC,Campylobacter jejuni [4],0.06 µg/mL
same,MIC,Campylobacter jejuni [5],0.015 µg/mL
same,MIC50,Campylobacter jejuni [6],0.03 µg/mL
same,MIC90,Campylobacter jejuni [6],0.06 µg/mL
same,MIC,Campylobacter jejuni [7],0.25 µg/mL
same,MIC,Campylobacter jejuni [8],0.06 µg/mL
same,MIC,Campylobacter jejuni [9],0.06 µg/mL
same,MIC,Campylobacter jejuni [10],0.06 µg/mL
same,MIC,Campylobacter jejuni [11],0.015 µg/mL
same,MIC50,Campylobacter coli [12],0.06 µg/mL
same,MIC90,Campylobacter coli [12],0.12 µg/mL
same,MIC,Campylobacter jejuni [13],0.06 µg/mL
same,MIC,Campylobacter jejuni [14],0.03 µg/mL
same,MIC,Campylobacter coli [15],0.03 µg/mL
same,MIC,Campylobacter jejuni [16],0.06 µg/mL
same,MIC,Campylobacter jejuni [17],0.06 µg/mL
same,MIC,Campylobacter jejuni [18],0.03 µg/mL
same,MIC,Campylobacter jejuni [19],0.015 µg/mL
same,MIC,Campylobacter jejuni [20],0.015 µg/mL
same,MIC,Campylobacter jejuni [21],0.03 µg/mL
same,MIC,Campylobacter coli [22],0.12 µg/mL
same,MIC,Campylobacter jejuni [23],0.06 µg/mL
same,MIC,Campylobacter jejuni [24],0.12 µg/mL
same,MIC,Campylobacter coli [25],0.12 µg/mL
same,MIC,Campylobacter jejuni [26],0.12 µg/mL
